The source of these data is ChEMBL document CHEMBL3808295, “Discovery of enantioselectivity of urea inhibitors of soluble epoxide hydrolase” (Eur J Med Chem, 2016).

By IC50 is commonly meant the concentration needed to halve the response being measured.

Test [1] deals with T1, Epoxide hydrolase 1 (Homo sapiens) (UniProt P07099).
T1 sequence (whole entry): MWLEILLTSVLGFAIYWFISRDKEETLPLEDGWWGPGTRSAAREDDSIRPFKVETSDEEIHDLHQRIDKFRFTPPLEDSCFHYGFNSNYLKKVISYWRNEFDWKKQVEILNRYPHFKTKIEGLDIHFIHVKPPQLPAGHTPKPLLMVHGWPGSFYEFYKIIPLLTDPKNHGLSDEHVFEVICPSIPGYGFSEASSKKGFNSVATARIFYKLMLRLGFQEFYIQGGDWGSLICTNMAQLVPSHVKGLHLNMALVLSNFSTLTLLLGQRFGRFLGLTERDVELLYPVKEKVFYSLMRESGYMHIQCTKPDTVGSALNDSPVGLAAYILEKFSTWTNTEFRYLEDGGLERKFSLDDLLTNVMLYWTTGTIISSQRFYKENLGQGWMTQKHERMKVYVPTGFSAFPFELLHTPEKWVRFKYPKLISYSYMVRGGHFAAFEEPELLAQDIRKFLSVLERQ
In words: Inhibition of microsomal epoxide hydrolase in pooled human liver microsomes assessed as enzyme activity using styrene oxide as substrate at 10 uM incubated for 10 mins by UV-HPLC analysis relative to control. Further details: scale not given: the % may be the effect or the level left. The gist of the method: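 Pooled human liver microsomes (0.2 mg/mL) incubated with styrene oxide (25 μM) and 10 μM test compound in 0.1 M Tris-HCl pH 9.0 at 37°C for 10 min; quenched with n-hexane, centrifuged, supernatant analysed by UV-HPLC (C18, 30°C, 40% methanol). Activity from styrene glycol formed, as percentage of control; valpromide positive control.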
A general note: Liver microsomes are vesicles of endoplasmic reticulum, rich in cytochrome P450 enzymes.

Test [2] deals with T2, Bifunctional epoxide hydrolase 2 (Homo sapiens, UniProt P34913).
T2 sequence (P34913 whole entry): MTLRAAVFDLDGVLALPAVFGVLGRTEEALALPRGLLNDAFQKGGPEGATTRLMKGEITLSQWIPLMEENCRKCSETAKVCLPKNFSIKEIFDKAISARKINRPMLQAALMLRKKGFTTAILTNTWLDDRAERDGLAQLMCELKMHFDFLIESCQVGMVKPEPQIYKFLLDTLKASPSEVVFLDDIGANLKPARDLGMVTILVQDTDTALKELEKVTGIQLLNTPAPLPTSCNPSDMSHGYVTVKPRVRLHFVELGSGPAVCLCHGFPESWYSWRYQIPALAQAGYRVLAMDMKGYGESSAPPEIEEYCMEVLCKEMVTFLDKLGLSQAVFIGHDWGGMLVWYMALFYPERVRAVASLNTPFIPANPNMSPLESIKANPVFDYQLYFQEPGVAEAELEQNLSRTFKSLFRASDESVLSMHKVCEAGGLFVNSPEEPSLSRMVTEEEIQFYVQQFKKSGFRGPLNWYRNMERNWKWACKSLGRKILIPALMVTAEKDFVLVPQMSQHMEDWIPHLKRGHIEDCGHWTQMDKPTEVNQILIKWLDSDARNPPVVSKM
Kind of test: Inhibition of soluble epoxide hydrolase (unknown origin) using 14,15-EET as substrate incubated for 20 mins by LC-MS/MS analysis.

Consider `CCC(C)NC(=O)NCCCc1ccccc1` (racemic), for which, in test [1], the Activity was determined as 102%. The same compound showed a half-inhibitory concentration (IC50) in test [2] of 650 nM.

For the compound `C[C@H](NC(=O)NCCCc1ccccc1)C1CCCCC1`, in test [1], the Activity stood at 99.4%. This compound displayed an IC50 in test [2] of 182 nM.

In the case of `O=C(NCCCc1ccccc1)N1CCC[C@@H]1c1ccccc1`, the Activity in test [1] stood at 101%. Besides, in test [2], half-maximal inhibition (IC50) required 1510 nM.

For `C[C@@H](NC(=O)NCCCc1ccc(S(N)(=O)=O)cc1)c1ccccc1`, in test [1], the Activity was 101%. Besides, in test [2], inhibition was half-maximal at 2030 nM (IC50).

Take `C[C@@H](NC(=O)NCCCc1ccccc1)c1ccccc1`: the Activity in test [1] was found to be 102%. In addition, the IC50 in test [2] was 1730 nM.

With `O=C(NCCCc1ccccc1)N[C@H](CO)c1ccccc1`, the Activity in test [1] came to 107%. The compound also came in with an IC50 in test [2] of 20000 nM.

Consider `O=C(NCCCc1ccccc1)N[C@H]1CCc2ccccc21`, for which the Activity in test [1] was 112%. The compound further yielded an IC50 in test [2] of 65 nM.

Consider `C[C@@H](NC(=O)NCCCc1ccccc1)c1cccc2ccccc12`, for which the Activity in test [1] was 98.7%. In test [2], this compound returned an IC50 of 364 nM.

On to `O=C(NCCCc1ccccc1)NCc1ccccc1`, for which the Activity in test [1] stood at 105%. Besides, the IC50 in test [2] was determined as 3260 nM.

`C[C@H](NC(=O)NCCCc1ccccc1)c1cccc2ccccc12`: the Activity in test [1] is 102%. The compound also showed an IC50 in test [2] of 43 nM.

`C[C@H](NC(=O)NCCCc1ccc(S(N)(=O)=O)cc1)c1ccccc1`: in test [1], the Activity is 99.9%. For the same compound, the IC50 in test [2] stood at 22 nM.

For the compound `CC[C@@H](NC(=O)NCCCc1ccccc1)c1ccccc1`, the Activity in test [1] came out at 103%. This compound also had an IC50 in test [2] of 4500 nM.

`CC[C@H](NC(=O)NCCCc1ccccc1)c1ccccc1`: the Activity in test [1] came to 106%. The IC50 in test [2] was found to be 36 nM.

On to `O=C(NCCCc1ccccc1)N1CCC[C@H]1c1ccccc1`, for which the Activity in test [1] is 99.8%. Besides, the IC50 in test [2] was found to be 332 nM.

For `O=C(NCCCc1ccccc1)N[C@H]1CCCc2ccccc21`, the Activity in test [1] came out at 106%. In test [2], this compound gave an IC50 of 13 nM.

Regarding `C[C@H](NC(=O)NCCCc1ccccc1)c1ccccc1`, the Activity in test [1] was determined as 84.6%. In test [2], this compound came in with an IC50 of 44 nM.

For `O=C(NCCCc1ccccc1)N[C@@H](CO)c1ccccc1`, the Activity in test [1] came to 102%. Besides, the IC50 in test [2] amounted to 2740 nM.

Regarding `O=C(NCCCc1ccccc1)N[C@@H]1CCCc2ccccc21`, the Activity in test [1] is 106%. Besides, the IC50 in test [2] was 13 nM.

As for `C[C@@H](NC(=O)NCCCc1ccccc1)C1CCCCC1`, the Activity in test [1] came to 103%. For the same compound, the IC50 in test [2] was 302 nM.

For `CC[C@H](C)NC(=O)NCCCc1ccccc1`, the Activity in test [1] amounted to 101%. Also, the IC50 in test [2] stood at 63 nM.

For `CCCC(CCC)C(N)=O`, the Activity in test [1] was determined as 50.9%.

Take `O=C(NCCCc1ccccc1)N[C@@H]1CCc2ccccc21`: the Activity in test [1] was found to be 110%. The compound also yielded an IC50 in test [2] of 22 nM.
